In brackets after ≈: the same amount, converted by molar mass. Activity calls are given as the source filed them. No cut-off for these calls is given here.

These results are taken from ChEMBL document CHEMBL1932986, “Synthesis and in vitro antimycobacterial activity of compounds derived from (R)- and (S)-2-amino-1-butanol - The crucial role of the configuration” (Eur J Med Chem, 2012).

One series concerns Bacillus. In words: Antibacterial activity against Bacillus idosus B 241 at 50 mg/ml after 24 hrs by agar diffusion test. It is filed as functional. Particulars: for zone of inhibition at 50000 µg/mL: B 241, 24 h, read-out: DIZ. The method in brief:
(§1)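 Agar diffusion: wells in agar filled with […] DMSO solution of compound at various concentrations; diameter of clear zone around application point measured. Bacteria grown 24 h at 37 °C on nutrient agar. Compounds first screened at 50 mg/ml; those active then tested at lower concentrations. Bracketed value = lowest concentration (mg/ml) giving zone >11 mm, reported only if activity retained at ≤1.25 mg/ml.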

In series [1] the test system is Micrococcus luteus. Briefly: Antibacterial activity against Sarcina lutea ATCC 9341 at 50 mg/ml after 24 hrs by agar diffusion test. To be noted: for zone of inhibition at 50000 µg/mL: ATCC 9341, 24 h, read-out: DIZ. It is filed as functional. In outline:
(§2)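 Agar diffusion: bacteria grown 24 h at 37 °C on nutrient agar. Wells in the agar are filled with […] of compound solution in DMSO at various concentrations. The diameter of the clear zone around the application point is measured. Bracketed values give the lowest concentration (mg/ml) that produces a zone >11 mm. A first screen is run at 50 mg/ml.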
Background: In agar diffusion tests the substance spreads into inoculated agar from a disc or well.

The nature of series [2]: Solubility of the compound in deionized water. It is filed as physicochemical.
The next series deals with Saccharomyces cerevisiae. In words: Antifungal activity against Saccharomyces cerevisiae ATCC 9763 at 50 mg/ml after 72 hrs by agar diffusion test. It is filed as functional. Particulars: for zone of inhibition at 50000 µg/mL: ATCC 9763, 72 h, read-out: DIZ. The method in brief:
(§3)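 Agar diffusion: yeasts grown on yeast peptone dextrose agar and fungi on potato dextrose agar. Wells are filled with […] of compound solution in DMSO at various concentrations, and the clear-zone diameter is measured. Bracketed values give the lowest concentration (mg/ml) that produces a zone >11 mm. A first screen is run at 50 mg/ml.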

The test system of series [3] is Mycobacterium tuberculosis. Briefly: Ratio of ethambutol dihydrochloride MIC to compound MIC for Mycobacterium tuberculosis H37Rv. It counts as functional.
The next series has as its system Escherichia coli. In words: Antibacterial activity against Escherichia coli ATCC 8739 at 50 mg/ml after 24 hrs by agar diffusion test. It is filed as functional. The method in brief:
as §1

The next series relates to Bacillus mycoides. Briefly: Antibacterial activity against Bacillus mycoides DSMZ 274 at 50 mg/ml after 24 hrs by agar diffusion test. It is filed as functional. Particulars: for zone of inhibition at 50000 µg/mL: DSMZ 274, 24 h, read-out: DIZ. In outline:
as §1

The next series relates to Bacillus cereus. In words: Antibacterial activity against Bacillus cereus ATCC 11778 at 50 mg/ml after 24 hrs by agar diffusion test. Particulars: for zone of inhibition at 50000 µg/mL: ATCC 11778, 24 h, read-out: DIZ. It is filed as functional. The method in brief:
as §1

For another series, the system named is HEK-293T. In words: Cytotoxicity against human HEK293T cells after 72 hrs by MTT assay. It is filed as cell-based. In outline:
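293T cells in RPMI-1640 with 10% heat-inactivated FCS and 2 mM L-glutamine, 37 °C, 5% CO2. Cells seeded at 3.5 × 10⁵ cells/ml, grown 24 h, then exposed 72 h to DMSO-diluted compounds (final solvent ≤0.5%), ≥8 wells per concentration. MTT added 4 h, formazan dissolved in 5% HCOOH/2-propanol, absorbance read at 580 nm. IC50 obtained by sigmoidal nonlinear regression against untreated control.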
(In general: Formazan colour is commonly taken as a measure of viable cells.)

In the next series the test system is Acinetobacter johnsonii. In words: Antibacterial activity against Acinetobacter johnsonii ATCC 17909 at 50 mg/ml after 24 hrs by agar diffusion test. It counts as functional. Particulars: for zone of inhibition at 50000 µg/mL: ATCC 17909, 24 h, read-out: DIZ. The method in brief:
as §1

Series [4] can be described thus: Selectivity index, ratio of IC50 for human HEK293T cells to MIC for Mycobacterium tuberculosis H37Rv. It is filed as functional, HEK-293T.
Series [5] relates to Mycobacterium tuberculosis. In words: Antimycobacterial activity against Mycobacterium tuberculosis H37Rv after 45 days. It is filed as functional. In outline: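 Canetti proportion method. Compound in DMSO is added to Löwenstein–Jensen egg medium before coagulation (30 min, 85 °C), tested at three levels plus a lower one where needed. Tubes are inoculated with H37Rv at 10⁵ cells/ml and incubated 45 days at 37 °C. Colony counts versus drug-free control give percentage inhibition.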

The test system of another series is Penicillium chrysogenum. Briefly: Antifungal activity against Penicillium chrysogenum CECT 2802 at 50 mg/ml after 72 hrs by agar diffusion test. It is filed as functional. The method in brief: as §3
In series [6] the test system is Micrococcus luteus. In words: Antibacterial activity against Micrococcus luteus ATCC 9631 at 50 mg/ml after 24 hrs by agar diffusion test. It is filed as functional. To be noted: for zone of inhibition at 50000 µg/mL: ATCC 9631, 24 h, read-out: DIZ. In outline:
as §1

A further series has as its system Staphylococcus aureus. In words: Antibacterial activity against Staphylococcus aureus NRRL B 313 at 50 mg/ml after 24 hrs by agar diffusion test. It counts as functional. To be noted: for zone of inhibition at 50000 µg/mL: NRRL B 313, 24 h, read-out: DIZ. The method in brief: as §2
The subject of the next series is Candida tropicalis. Briefly: Antifungal activity against Candida tropicalis ATCC 20336 at 50 mg/ml after 72 hrs by agar diffusion test. It is filed as functional. To be noted: for zone of inhibition at 50000 µg/mL: ATCC 20336, 72 h, read-out: DIZ. In outline:
as §3

Another series concerns Bacillus subtilis. Briefly: Antibacterial activity against Bacillus subtilis ATCC 6633 at 50 mg/ml after 24 hrs by agar diffusion test. It counts as functional. To be noted: for zone of inhibition at 50000 µg/mL: ATCC 6633, 24 h, read-out: DIZ. The method in brief: as §1
Another series has as its system Priestia megaterium. In words: Antibacterial activity against Bacillus megaterium NRRL 1353895 at 50 mg/ml after 24 hrs by agar diffusion test. It counts as functional. To be noted: for zone of inhibition at 50000 µg/mL: NRRL 1353895, 24 h, read-out: DIZ. The method in brief: as §1

As usually defined, the solubility is the concentration that dissolves in the medium under given conditions. Read a high solubility as a readily soluble substance. What is called IC50 is the concentration needed to halve the response being measured. In general, MIC refers to the least concentration at which growth counts as inhibited. A lower MIC goes with a more susceptible organism. As to `CC[C@H](CO)N1Cc2ccccc2C1=O`, the “diameter of the inhibition zone (DIZ)” value in the series with Bacillus, in the series with Micrococcus luteus [1], in the series on Saccharomyces cerevisiae, in the series on Escherichia coli, with Bacillus mycoides and in the series with Bacillus cereus was “inactive” in each case. For the same compound, the “diameter of the inhibition zone (DIZ)” value in the series on Acinetobacter johnsonii, with Penicillium chrysogenum, with Micrococcus luteus [6], in the series on Staphylococcus aureus, in the series with Candida tropicalis and in the series on Bacillus subtilis was “inactive” in each case. Also, in the series on Priestia megaterium, the “diameter of the inhibition zone (DIZ)” value was “inactive”. The solubility in series [2] is 1000 µg/mL (≈ 4.87 mM). In series [3], the Ratio was 5. In the series on HEK-293T, this compound displayed a 50% inhibitory concentration (IC50) of 89 µM. In addition, the “Selectivity Index” value in series [4] was found to be 91.8. Further, the MIC in series [5] is 0.97 µM (≈ 0.199 µg/mL).
Turning to `CC[C@H](CO)NC(=O)c1ccc(N(C)C)cc1`, the “diameter of the inhibition zone (DIZ)” value in the series with Bacillus, in the series on Micrococcus luteus [1], in the series with Saccharomyces cerevisiae, in the series with Escherichia coli, with Bacillus mycoides and with Bacillus cereus was “inactive” each time. Moreover, the “diameter of the inhibition zone (DIZ)” value in the series on Acinetobacter johnsonii, in the series on Penicillium chrysogenum, in the series on Micrococcus luteus [6], with Staphylococcus aureus, with Candida tropicalis and in the series on Bacillus subtilis was “inactive” throughout. Moreover, the “diameter of the inhibition zone (DIZ)” value in the series on Priestia megaterium is “inactive”. This compound had a solubility in [2] of 1500 µg/mL (≈ 6.35 mM). The same compound gave a half-inhibitory concentration (IC50) in the series with HEK-293T of 173 µM. In addition, the “Selectivity Index” value in series [4] amounted to 20.5. The compound also gave a minimum inhibitory concentration (MIC) in series [5] of 8.46 µM (≈ 2 µg/mL).
With `CCNC(=O)N[C@H](CC)CO`, the “diameter of the inhibition zone (DIZ)” value with Bacillus, in the series with Micrococcus luteus [1], with Saccharomyces cerevisiae, in the series with Escherichia coli, in the series with Bacillus mycoides and in the series with Bacillus cereus was “inactive” throughout. The “diameter of the inhibition zone (DIZ)” value in the series with Acinetobacter johnsonii, with Penicillium chrysogenum, in the series with Micrococcus luteus [6], in the series with Staphylococcus aureus, in the series with Candida tropicalis and in the series with Bacillus subtilis was “inactive” in each case. For the same compound, the “diameter of the inhibition zone (DIZ)” value in the series on Priestia megaterium is “inactive”. Besides, the solubility in series [2] was 215000 µg/mL (≈ 1340 mM). Moreover, the Ratio in [3] is 5. In the series on HEK-293T, the midpoint of inhibition, the IC50, lay at 114 µM. For the same compound, in [4], the “Selectivity Index” value was determined as 91.2. The same compound displayed an MIC in [5] of 1.25 µM (≈ 0.2 µg/mL).
In the case of `CC[C@H](CO)NC(=O)c1ccccc1O`, the zone of inhibition at 50000 µg/mL in the series with Bacillus was 11 mm; in the series with Micrococcus luteus [1] it was 13 mm; with Saccharomyces cerevisiae it was 15 mm; in the series with Bacillus mycoides it was 12 mm; with Bacillus cereus it was 11 mm; with Acinetobacter johnsonii it was 13 mm. Besides, the zone of inhibition at 50000 µg/mL in the series on Micrococcus luteus [6] was 11 mm; in the series with Staphylococcus aureus, 11 mm; in the series on Candida tropicalis, 13 mm; with Priestia megaterium, 13 mm. This compound also returned a solubility in series [2] of 2000 µg/mL (≈ 9.56 mM). In series [3], the Ratio amounted to 5. Also, the “diameter of the inhibition zone (DIZ)” value with Escherichia coli, in the series on Penicillium chrysogenum and in the series on Bacillus subtilis was “inactive” each time. In the series with HEK-293T, the IC50 turned out to be 257 µM. Besides, the “Selectivity Index” value in series [4] was found to be 267.7. The compound further came in with a minimum inhibitory concentration (MIC) in series [5] of 0.96 µM (≈ 0.201 µg/mL).
With `CC[C@H](CO)NC(=O)c1ccccc1C(=O)N[C@H](CC)CO`, the “diameter of the inhibition zone (DIZ)” value in the series on Bacillus, in the series with Micrococcus luteus [1], in the series with Saccharomyces cerevisiae, in the series with Escherichia coli, in the series on Bacillus mycoides and in the series on Bacillus cereus was “inactive” each time. Moreover, the “diameter of the inhibition zone (DIZ)” value in the series with Acinetobacter johnsonii, in the series on Penicillium chrysogenum, in the series on Micrococcus luteus [6], with Staphylococcus aureus, with Candida tropicalis and with Bacillus subtilis was “inactive” each time. The “diameter of the inhibition zone (DIZ)” value with Priestia megaterium is “inactive”. In addition, in series [2], the solubility was 46000 µg/mL (≈ 149 mM). The Ratio in series [3] was 5. Besides, in the series on HEK-293T, it took 244 µM to reach half-maximal inhibition (IC50). In addition, the “Selectivity Index” value in [4] was 375.4. This compound also came in with a minimal inhibitory concentration (MIC) in series [5] of 0.65 µM (≈ 0.2 µg/mL).
Consider `CC[C@H](CO)NP(=O)(c1ccccc1)c1ccccc1`, for which the zone of inhibition at 50000 µg/mL in the series with Bacillus worked out at 15 mm; in the series with Micrococcus luteus [1] it was 18 mm; in the series on Saccharomyces cerevisiae, 16 mm; in the series on Bacillus mycoides it was 15 mm; in the series on Bacillus cereus, 15 mm; in the series with Acinetobacter johnsonii, 17 mm. The zone of inhibition at 50000 µg/mL with Micrococcus luteus [6] came to 15 mm; in the series on Staphylococcus aureus, 18 mm; with Candida tropicalis it was 22 mm; with Bacillus subtilis, 18 mm; in the series on Priestia megaterium, 16 mm. Further, the solubility in [2] is under 1000 µg/mL. The Ratio in [3] came to 5. In addition, in the series on Escherichia coli, the “diameter of the inhibition zone (DIZ)” value was “inactive”. This compound had an IC50 with HEK-293T of 155 µM. Besides, in series [4], the “Selectivity Index” value is 224.6. This compound registered an MIC in [5] of 0.69 µM (≈ 0.2 µg/mL).
As for `CC[C@H](COC(C)=O)NC(c1ccccc1)(c1ccccc1)c1ccccc1`, the “diameter of the inhibition zone (DIZ)” value in the series on Bacillus, in the series on Micrococcus luteus [1], in the series on Saccharomyces cerevisiae, in the series with Escherichia coli, in the series with Bacillus mycoides and with Bacillus cereus was “inactive” throughout. Also, the “diameter of the inhibition zone (DIZ)” value in the series on Acinetobacter johnsonii, in the series with Penicillium chrysogenum, in the series on Micrococcus luteus [6], in the series with Staphylococcus aureus, with Candida tropicalis and in the series with Priestia megaterium was “inactive” each time. In addition, the solubility in series [2] was under 1000 µg/mL. In the series with HEK-293T, this compound registered an IC50 of 114 µM. In addition, in series [4], the “Selectivity Index” value is listed as 8.5. This compound displayed an MIC in series [5] of 13.4 µM (≈ 5 µg/mL). In the series on Bacillus subtilis, the zone of inhibition at 50000 µg/mL amounted to 13 mm.
